Compound activity: PubChem, several laboratories
Sampled rows, rich in hits. Any-hit rate of the full collection: about 2.3%.
TWEAK-Fn14 inh = inhibitors of TWEAK-Fn14 interaction signaling; inhibition, % at 10 µM; TWEAK-stimulated Fn14 reporter cells, luciferase luminescence, 8 h; 360,000 compounds, 2% hits; in the data active means inhibition above about 50%
TROY NFkB inh = TROY signaling inhibition. Q293 LMP1-TROYcd NF-kB luciferase reporter, 4 h. inhibition, % at 10 µM. 360,000 compounds, 0.98% hits. AID 1347056;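 active means compounds whose plate-normalised and pattern-corrected inhibition of the luciferase reporter signal at the single screening dose is 50% or more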
FN deposition inh = fibronectin deposition inhibition; AID 743247; AH1F fibroblasts, Alexa488-fibronectin deposition fluorescence, overnight; inhibition, % at 12.6 µM; 350,000 compounds, 0.086% hits;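 active means mean inhibition across replicates of 30% or more, regardless of how many single replicates reach that level; inconclusive means mean under 30% yet at least half of replicates reach 30%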;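 further: positive control wells lacked labelled fibronectin entirely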
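Test system: AH1F fibroblast monolayer depositing Alexa488-labelled fibronectin into matrix. Input: 10000 cells per well. Technique: fluorescence, ex 485 nm, em 525 nm. Buffer or medium: DMEM plus 2% serum, read in PBS. Timing: 1 h cell adhesion before compound, then overnight fibronectin incubation. Compound: single dose, pinned. Read-out basis: inhibition from reduced deposited-fibronectin fluorescence.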
LGR2 antag = inhibitors of bursicon-induced Drosophila LGR2 receptor cAMP signaling. HEK293 LGR2, CRE-luciferase, bursicon-stimulated, 4 h. inhibition, % at 9.99 µM. 380,000 compounds, 0.35% hits. AID 720647;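 active means drop in luminescence signal, shown as inhibition above about 50% in the replicate tests, limit read from the data, passing the limit was not always enough; inconclusive means probably only some replicates passing the limit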;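 further: agonist challenge used bursicon conditioned medium at about half maximal strength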
EWS-Fli block = inhibitors of EWS/Fli oncoprotein transcriptional activity | A673 NR0B1-luciferase reporter, viability-normalised | inhibition, % at 12.6 µM | 350,000 compounds, 0.67% hits;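 active means mean inhibition of at least 50% after viability correction, with every replicate also passing that limit; inconclusive means mean reaches 50% but only one of two replicates passes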;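 further: firefly luciferase signal divided by Alamar Blue viability fluorescence both relative to DMSO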
XiGFP reactiv = activators of X-chromosome reactivation in mouse fibroblasts; activation, % at 7.58 µM; XiGFP mouse fibroblasts, % GFP-positive cells imaging, 3 d; cells co-treated with 5-aza-dC sensitizer; scaled so ellipticine positive control = 100%; 360,000 compounds, 0.055% hits; AID 743238;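 active means mean normalized replicate activation at least 10% and every replicate at or above 10%; inconclusive means only one of the two criteria met; inactive means mean below 10% and not all replicates reach 10%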;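 further: 0% = median of on-plate neutral control wells and 100% = ellipticine 6 µM median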
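System: XiGFP fibroblasts, SV40-immortalized. Medium: DMEM plus 5-aza-dC sensitizer. Doses: single point. Timing: 3 d treatment, 15 min room-temperature fixation. Control set: ellipticine 6 µM.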
DNA binding = binds DNA displacing acridine orange | AC35, µM (titrated, usually from 68 µM), for the others: at the highest dose activity change, negative = DNA binding | shares compounds with EWS-Fli block | AID 720586 | 640 compounds, 2% hits | salmon sperm DNA acridine orange fluorescence polarization;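 active means fitted curve reaches a 35% signal fall AC35 below twice the sample's top valid tested dose, actives reach about 48 µM in these data; inactive means the rest, including activity in the rising direction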;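 further: lower polarization ratio signals compound binding to DNA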
The depositor's hits bear a star.

COc1ccccc1S(=O)(=O)Nc1ccc2c(c1)OC[C@H](C)NC[C@@H](C)[C@@H](OC)CN(C)C2=O was read as FN deposition inh 3, LGR2 antag 15, EWS-Fli block 6 and XiGFP reactiv 0.
C[C@@H]1CN([C@@H](C)CO)C(=O)c2cc(NC(=O)CCC(F)(F)F)ccc2O[C@@H](C)CCCCO[C@H]1CN(C)Cc1ccncc1 was read as LGR2 antag -10, EWS-Fli block -2 and XiGFP reactiv 0.
CCc1nc(N)nc(N)c1-c1ccc(Cl)cc1 was read as TWEAK-Fn14 inh 1, TROY NFkB inh -3, FN deposition inh -13, LGR2 antag -13, EWS-Fli block 64*, XiGFP reactiv 0 and DNA binding 6%.
`COC(=O)c1ccccc1-c1c2ccc(=N)cc-2oc2cc(N)ccc12` gave TWEAK-Fn14 inh 53*, TROY NFkB inh 17, FN deposition inh inactive, LGR2 antag 12, EWS-Fli block 86*, XiGFP reactiv 2 and DNA binding <0.03µM*.
Screening C[C@@H]1CN([C@@H](C)CO)C(=O)c2cccc(NC(=O)Nc3cccc4ccccc34)c2O[C@@H]1CN(C)Cc1ccc(C(=O)Nc2ccccc2N)cc1 returned FN deposition inh -13, LGR2 antag 2, EWS-Fli block 54*, XiGFP reactiv -1 and DNA binding 2%.
C[C@@H]1CN([C@@H](C)CO)C(=O)c2cccc(NC(=O)Nc3ccccc3)c2O[C@@H]1CN(C)Cc1ccc(-c2ccccc2)cc1 was read as EWS-Fli block 78*, XiGFP reactiv 0 and DNA binding 0%.
`C[C@@H]1CN([C@@H](C)CO)C(=O)c2cccc(NC(=O)CCCCCC(=O)Nc3ccccc3N)c2O[C@@H]1CN(C)Cc1ccc(Oc2ccccc2)cc1` gave LGR2 antag -32, EWS-Fli block 53*, XiGFP reactiv 1 and DNA binding -4%.
`Cc1ccc(S(=O)(=O)N(C)C[C@H]2Oc3c(cccc3N(C)C)C(=O)N([C@@H](C)CO)C[C@@H]2C)cc1` gave FN deposition inh -1, LGR2 antag 59*, EWS-Fli block 53*, XiGFP reactiv 0 and DNA binding -11%.
`CCc1nc2sc3c(c2c(=O)n1N)CC(C)(C)OC3` gave TWEAK-Fn14 inh -12, TROY NFkB inh 3, FN deposition inh -28, LGR2 antag -18, EWS-Fli block -6 and XiGFP reactiv 0.
`O=C(C[C@@H]1C=C[C@H](NC(=O)c2cccnc2)[C@H](CO)O1)NCc1ccc(Cl)c(Cl)c1` gave FN deposition inh -2, LGR2 antag 20, EWS-Fli block -7 and XiGFP reactiv 1.
`Cc1ccc(CCNC(=O)c2cccc(N3CCCC3=O)c2)cc1` gave TWEAK-Fn14 inh -22 and TROY NFkB inh -29.
For COc1ccccc1NC(=O)N(C)C[C@H]1OCc2ccccc2-c2ccccc2C(=O)N([C@H](C)CO)C[C@@H]1C the results were FN deposition inh -1 and XiGFP reactiv 0.
Screening CCCNC(=O)N1C[C@@H](O)COC[C@@H]2O[C@H](CC(=O)N3CCC(Cc4ccccc4)CC3)CC[C@H]21 returned FN deposition inh -7, LGR2 antag 2, EWS-Fli block -3 and XiGFP reactiv 0.
Screening CCNC(=O)c1cc2c(c(-c3cccc(-c4cccc(OC)c4)c3)n1)[C@H](CCO)N([S@@](=O)C(C)(C)C)C2 returned FN deposition inh 3, LGR2 antag -10, EWS-Fli block 63*, XiGFP reactiv 0 and DNA binding -13%.
For CC1C(=O)N(Cc2cn(CCC3OCCCO3)nn2)CCS(=O)(=O)N1Cc1ccc(-c2ccc(F)cc2)cc1 (stereo unspecified) the results were TWEAK-Fn14 inh -2, TROY NFkB inh 7, FN deposition inh -6, LGR2 antag -9, EWS-Fli block 1 and XiGFP reactiv 0.
Cc1noc(C)c1S(=O)(=O)N(C)C[C@H]1Oc2ccc(NC(=O)NC3CCCCC3)cc2CC(=O)N([C@H](C)CO)C[C@H]1C was read as FN deposition inh 0, LGR2 antag -8, EWS-Fli block 6 and XiGFP reactiv 0.
